“Also recorded” adds a separate entry of the source.
Experiments:
estrogen receptor (ER) [1] = target: T1, estrogen receptor (ER) (Homo sapiens, UniProt P03372); assay: ER-CALUX assay, ER-agonistic activity; format: cell-based; conditions: T47D.Luc cells, 24 h; for ER-agonistic Response at 10 μM (% of E2max): relative to E2 (15 pM)
Outline: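 T47D.Luc cells (passages 22–25) stably carry pEREtataLuc and were exposed in phenol red-free DMEM/F12 with 5% charcoal/dextran FBS. Cells were seeded at 20,000 cells/cm2 and dosed 24 h later with test compound in DMSO for 24 h. They were then lysed (10 mM Tris, 2 mM DTT, 2 mM EGTA, pH 7.8) and luciferase measured. RLU minus DMSO control gave fold induction relative to E2 (15 pM) maximum.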

estrogen receptor (ER) [2] = target: T1, estrogen receptor (ER); assay: ER-CALUX assay, ER-antagonistic activity, co-exposure with E2; format: cell-based; conditions: T47D.Luc cells, 24 h; for ER-antagonistic Response at 25 μM (% of E2 response): in the presence of E2 (5 pM); for Modulation of E2-dependent induction of luciferase activity, in words: combined exposure with E2 (5 pM)
Outline: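 ER-CALUX in T47D.Luc cells (passages 22–25) kept in phenol red-free DMEM/F12 with 5% charcoal/dextran FBS. Test compound in DMSO was co-exposed with E2 (5 pM) for 24 h, then cells were lysed at pH 7.8 and luciferase read. IC25/IC50 are concentrations inhibiting E2-induced luciferase by 25/50%, calculated from full dose-response curves. Three independent experiments in triplicate.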

[3] = system: ER target gene TFF1 mRNA in MCF-7 cells; assay: Modulation of E2-induced TFF1 mRNA in MCF-7 cells; format: cell-based, human; conditions: 25 μM, 24 h, co-exposure with E2
Outline: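 MCF-7 cells (passages 15–18) in phenol red-free DMEM/F12 with 5% charcoal/dextran FBS were co-exposed for 24 h to test compound (25 μM) plus E2 (5 pM). TFF1 mRNA was measured by qRT-PCR: RT 50°C 20 min, 95°C 15 min, then 40 cycles of 95°C 15 s/60°C 60 s. PBGD was the reference gene, with comparative Ct analysis. Three independent experiments, n=6.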

[4] = system: AR target gene PSA mRNA in LNCaP cells; assay: Suppression of DHT-induced PSA mRNA in LNCaP cells; format: cell-based, human; conditions: 25 μM, 24-h co-exposure to 1 nM DHT
Outline: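 LNCaP cells (passages 4–6) were grown in RPMI-1640 with 10% FBS, then moved to phenol red-free RPMI-1640 with 5% dextran/charcoal-treated serum. After 24 h in fresh medium they were co-treated for 24 h with test compound and DHT (1 nM). PSA mRNA was measured by qRT-PCR (PBGD reference, comparative Ct) and expressed relative to DHT alone. Three independent experiments, n=6.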

[5] = system: all cell lines (T47D.Luc, MCF-7, LNCaP, HepaRG); assay: Cytotoxicity, neutral red assay; format: cell-based, human; conditions: up to 25 μM concentration
ER = conditions: ref Hamers et al. 2011; cited from earlier work
AR = conditions: ref Hamers et al. 2011; cited from earlier work
[6] = system: ER target gene TFF1 mRNA in MCF-7 cells; assay: Induction of TFF1 mRNA in MCF-7 cells; format: cell-based, human; conditions: 25 μM, 24 h
Outline: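 MCF-7 cells (passages 15–18) were moved to phenol red-free DMEM/F12 with 5% charcoal/dextran FBS and 1% non-essential amino acids. After 24 h in fresh medium they were treated for 24 h with 25 μM test compound. TFF1 mRNA was quantified by one-step qRT-PCR (PBGD reference, comparative Ct) and expressed relative to maximal induction by E2 (15 pM). Three independent experiments, n=6.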

[7] = system: CAR-dependent CYP2B6 mRNA in HepaRG cells; assay: CAR-agonistic response: induction of CYP2B6 mRNA in differentiated HepaRG cells; format: cell-based, human; conditions: CYP2B6 mRNA, HepaRG, 24 h, relative to PB (2 mM)
Outline: (§1)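 Differentiated HepaRG cells (passages 7–9) were grown 14 days in growth medium, then 14 days in differentiation medium, and returned to growth medium 3 days before a 24 h exposure to test compound (0.01–25 μM). CYP2B6 and CYP3A4 mRNA were measured by qRT-PCR (PBGD reference, comparative Ct) relative to PB (2 mM) and RIF (50 μM), respectively. EC25/EC50 were taken from dose-response curves.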

[8] = system: CYP2B6 mRNA (CAR-dependent); assay: as above; format: cell-based, human; conditions: human, differentiated HepaRG cells
Outline: as §1

[9] = system: PXR-dependent CYP3A4 mRNA in HepaRG cells; assay: PXR-agonistic response: induction of CYP3A4 mRNA in differentiated HepaRG cells; format: cell-based, human; conditions: 24 h
Outline: as §1

RyRs = conditions: ref Pessah et al. 2009; cited from earlier work
[10] = CYP3A4 mRNA, relative to RIF (50 μM)

T1 sequence (P03372 whole entry): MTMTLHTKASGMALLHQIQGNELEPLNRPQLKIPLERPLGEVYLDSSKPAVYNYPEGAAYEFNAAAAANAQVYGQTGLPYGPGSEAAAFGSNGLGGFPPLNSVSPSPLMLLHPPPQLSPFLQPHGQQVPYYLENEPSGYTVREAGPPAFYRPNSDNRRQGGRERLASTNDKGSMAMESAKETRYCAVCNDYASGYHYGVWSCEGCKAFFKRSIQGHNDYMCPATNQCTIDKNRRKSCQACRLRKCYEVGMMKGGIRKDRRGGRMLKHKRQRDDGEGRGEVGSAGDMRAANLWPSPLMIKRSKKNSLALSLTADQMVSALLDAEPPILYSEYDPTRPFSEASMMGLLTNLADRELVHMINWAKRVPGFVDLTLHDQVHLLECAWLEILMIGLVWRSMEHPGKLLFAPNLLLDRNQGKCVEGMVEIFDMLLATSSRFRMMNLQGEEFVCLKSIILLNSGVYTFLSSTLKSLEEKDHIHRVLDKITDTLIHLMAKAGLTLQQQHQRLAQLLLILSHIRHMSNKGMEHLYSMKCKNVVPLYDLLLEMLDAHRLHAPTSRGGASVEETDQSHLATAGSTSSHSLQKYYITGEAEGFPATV

| Compound | ER-mediated activity (induction of luciferase), in words (estrogen receptor (ER) [1]) | ER-agonistic Response at 10 μM (% of E2max) (estrogen receptor (ER) [1]) | ER-antagonistic Response at 25 μM (% of E2 response) (estrogen receptor (ER) [2]) | Effect on E2-induced TFF1 gene expression, in words [3] | Antiandrogenic activity (suppression of DHT-induced PSA mRNA), in words [4] | Cytotoxicity [5] | ER activity in luciferase reporter gene assays, in words (ER) | AR activity in luciferase reporter gene assays, in words (AR) | Modulation of E2-dependent induction of luciferase activity, in words (estrogen receptor (ER) [2]) | Estrogenicity (TFF1 mRNA induction), in words [6] | CAR-agonistic Maximum response at 5 μM (% of PB max) [7] | CAR-agonistic response EC25 [7] | EC50 at 24 h [8] | PXR-agonistic Maximum response at 25 μM (% of RIF max) [9, 10] | Activity towards RyR, in words (RyRs) | PXR-dependent CYP3A4 mRNA induction, in words [9] | PXR-agonistic response EC25 [9, 10] |
| --- | --- | --- | --- | --- | --- | --- | --- | --- | --- | --- | --- | --- | --- | --- | --- | --- | --- |
| Clc1ccc(Cl)c(-c2c(Cl)ccc(Cl)c2Cl)c1Cl (racemic) [(±)-PCB 136, 2,2',3,3',6,6'-hexachlorobiphenyl] | intermediate effect | 63 % of E2max | 81 % of E2 response | significantly potentiated the E2-induced TFF1 gene expression | significant antiandrogenic activity | no cytotoxicity was observed | ER-agonistic | AR-antagonistic |  |  |  |  |  |  |  |  |  |
| Clc1ccc(Cl)c(-c2c(Cl)ccc(Cl)c2Cl)c1Cl [(+)-PCB 136, 2,2',3,3',6,6'-hexachlorobiphenyl] | estrogenic; also recorded: strong ER-mediated activity | 89 % of E2max | 123 % of E2 response | significantly potentiated the E2-induced TFF1 gene expression |  |  |  |  | slightly potentiated E2-dependent induction of luciferase activity | relatively high estrogenicity | 38 % of PB max | 1.0 µM | 6.6 µM | 17 % of RIF max | no significant activity towards the RyR |  |  |
| Clc1ccc(Cl)c(-c2c(Cl)ccc(Cl)c2Cl)c1Cl [(−)-PCB 136, 2,2',3,3',6,6'-hexachlorobiphenyl] | did not induce a significant increase of luciferase activity | 27 % of E2max | 27 % of E2 response | inactive |  |  |  |  | exhibited antiestrogenic effects, especially at higher concentrations |  | 51 % of PB max | 0.7 µM |  | 38 % of RIF max | activate RyRs | significantly more potent inducer of PXR activity than (+)-PCB 136; also recorded: significantly more potent inducer of CYP3A4 mRNA than (+)-PCB 136 | 7.4 µM |

From publication PMC5943194 (Environmental science and pollution research international, 2017)
